Reference: ChEMBL document CHEMBL2057177, “Analogues of fenarimol are potent inhibitors of Trypanosoma cruzi and are efficacious in a murine model of Chagas disease” (J Med Chem, 2012)
Converted amounts (≈) assume the structure as drawn. The source made the active and inactive calls. The rule behind the calls is not given here.

Legend:
Trypanosoma cruzi [1] = assay: Antitrypanosomal activity against trypomastigotes of Trypanosoma cruzi Tulahuen expressing the beta- galactosidase gene infected rat L6 cells after 96 hrs; assay type: functional, organism-based; settings: L6, 96 h
Method in brief: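 Tulahuén trypomastigotes expressing β-galactosidase, maintained by serial passage in L6 cells. L6 cells seeded and left 24 h at 37 °C, 5% CO2, then infected at MOI 3 for 48 h. Compound exposure 96 h, benznidazole control. CPRG with 0.3% Nonidet P-40 added, absorbance at 530 nm after 4−6 h. IC50 taken from % inhibition curve; mean of at least two assays.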

L6 = assay: Cytotoxicity against rat L6 cells after 72 hrs by Alamar Blue assay; assay type: cell-based; settings: L6, 72 h
Method in brief: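 L6 rat skeletal myoblasts in RPMI 1640 with 10% FBS. Exposed to compound for 72 h, seven-point serial dilutions in triplicate. Alamar Blue read at 570 and 630 nm. IC50 is the mean of at least two assays; podophyllotoxin used as control.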

[2] = Kinetic solubility of the compound at pH 6.5 by nephelometric analysis; assay type: physicochemical; settings: buffer, read-out: Kinetic_solubility
CYP3A4/5 = CYP3A4/5 (Homo sapiens, UniProt P08684+P20815); assay: Inhibition of CYP3A4/5 in human liver microsomes; assay type: ADME, Microsome
[3] = Plasma concentration in Swiss mouse at 20 mg/kg, po after 8 hrs; assay type: ADME, organism-based; parameters: dose 20 mg/kg, route oral
Method in brief: (§1)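 Nonfasted male Swiss outbred mice (23.8–39.9 g), fed throughout. Dosed by oral gavage as solution or suspension in aqueous vehicle. Plasma assayed by LC-MS against blank-plasma standards after acetonitrile precipitation; LLOQ 0.001–0.015 μM.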

[4] = Plasma concentration in Swiss mouse at 20 mg/kg, po after 24 hrs; assay type: ADME, organism-based; parameters: dose 20 mg/kg, route oral
[5] = Plasma concentration in Swiss mouse at 20 mg/kg, po after 1 hr; assay type: ADME, organism-based; parameters: dose 20 mg/kg, route oral; method in brief: as §1
[6] = Plasma concentration in Swiss mouse at 100 mg/kg, po after 1 hr; assay type: ADME, organism-based; parameters: dose 100 mg/kg, route oral
Method in brief: (§2)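 Nonfasted male Swiss Outbred mice weighing 23.8−39.9 g, with food and water freely available, dosed by oral gavage as an aqueous solution or suspension. Plasma proteins precipitated with acetonitrile and compound quantified by LC-MS against standards made in blank mouse plasma. Lower limit of quantitation 0.001−0.015 μM.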

[7] = Plasma concentration in Swiss mouse at 100 mg/kg, po after 8 hrs; assay type: ADME, organism-based; parameters: dose 100 mg/kg, route oral; method in brief: as §2
Trypanosoma cruzi [8] = assay: Antitrypanosomal activity against trypomastigotes of Trypanosoma cruzi Tulahuen infected in Swiss mouse model of chagas disease assessed as decrease in parasite level in blood at 100 mg/kg, po administered 8 day after post infection qd for 20 days; assay type: functional; parameters: scale not given: the % may be the effect or the level left
Trypanosoma cruzi [9] = assay: Antitrypanosomal activity against trypomastigotes of Trypanosoma cruzi Tulahuen infected immunosuppressed Swiss mouse assessed as level of parasite in blood at 20 mg/kg, po administered 8 day after post infection qd for 20 days measured after 3 cycles of immunosuppression; assay type: functional, organism-based; parameters: dose 20 mg/kg
Trypanosoma cruzi [10] = assay: Antitrypanosomal activity against trypomastigotes of Trypanosoma cruzi Tulahuen infected in Swiss mouse model of chagas disease assessed as increase in host survival at 100 mg/kg, po administered 8 day after post infection qd for 20 days; assay type: functional, organism-based; parameters: dose 100 mg/kg
Trypanosoma cruzi [11] = assay: Antitrypanosomal activity against trypomastigotes of Trypanosoma cruzi Tulahuen infected immunosuppressed Swiss mouse assessed as level of parasite in blood at 100 mg/kg, po administered 8 day after post infection qd for 20 days measured after 3 cycles of immunosuppression; assay type: functional, organism-based; parameters: dose 100 mg/kg

Row | SMILES | IC50 (Trypanosoma cruzi [1]) | IC50 (L6) | also measured
1 | OC(c1ccc(Cl)cc1)(c1ccc(Cl)cc1)c1cccnc1 | 95 nM | – | –
2 | OC(c1ccc(C(F)(F)F)cc1)(c1ccc(C(F)(F)F)cc1)c1cccnc1 | 15 nM | – | –
3 | Clc1ccc(C(c2ccc(Cl)cc2)c2cncnc2)cc1 | 683 nM | – | –
4 | OC(c1ccc(Cl)cc1)(c1ccc(Cl)cc1)c1cncnc1 | 220 nM | – | –
5 | Clc1ccc(C(c2ccc(Cl)cc2)c2cccnc2)cc1 | 80 nM | 84700 nM | –
6 | OC(c1ccc(Cl)cc1)(c1cccnc1)c1ccccc1Cl (racemic) | – | – | solubility kinetic [2]: 3.1 µg/mL (≈ 9.39 µM); IC50 (CYP3A4/5): 600 nM
7 | Cc1ccccc1C(O)(c1ccc(Cl)cc1)c1cccnc1 (racemic) | – | 82000 nM | –
8 | OC(c1ccc(Cl)cc1)(c1cccnc1)c1ccc(Br)cc1F (racemic) | 26 nM | 79200 nM | –
9 | OC(c1ccc(Cl)cc1)(c1cccnc1)c1ccc(Cl)cc1F (racemic) | 10 nM | 59400 nM | solubility kinetic [2]: 1.6 µg/mL (≈ 4.6 µM); IC50 (CYP3A4/5): 900 nM
10 | [O-][n+]1cncc(C(O)(c2ccc(Cl)cc2)c2ccccc2Cl)c1 (racemic) | – | > 100000 nM | –
11 | COC(c1ccc(Cl)cc1)(c1cccnc1)c1ccccc1Cl (racemic) | 90 nM | 58700 nM | –
12 | OC(c1ccc(Cl)cc1)(c1ncccn1)c1ccccc1Cl (racemic) | – | > 100000 nM | –
13 | CC(C)CNC(c1ccc(Cl)cc1)(c1cccnc1)c1ccccc1Cl (racemic) | 606 nM | – | –
14 | OC(c1ccc(Cl)cc1)(c1cccnc1)c1nccs1 (racemic) | – | > 100000 nM | –
15 | OC(c1cccnc1)(c1cccs1)c1ccc(Cl)cc1F (racemic) | 5 nM | > 100000 nM | –
16 | OC(c1ccc(Cl)cc1)(c1ccncn1)c1ccccc1Cl (racemic) | – | > 100000 nM | –
17 | CS(=O)(=O)Nc1ccc(C(O)(c2ccc(Cl)cc2)c2cccnc2)cc1 (racemic) | 30 nM | > 100000 nM | –
18 | CN(C)c1ccc(C(O)(c2ccc(C(F)(F)F)cc2)c2cccnc2)cc1 (racemic) | 6 nM | – | –
19 | OC(c1ccc(Cl)cc1)(c1cccnc1)c1cnc(Cl)s1 (racemic) | – | > 100000 nM | –
20 | NC(=O)c1ccc(C(O)(c2ccc(C(F)(F)F)cc2)c2cccnc2)cc1 (racemic) | – | > 100000 nM | –
21 | COc1ccc(C(O)(c2ccc(Cl)cc2)c2cccnc2)cc1 (racemic) | 40 nM | – | –

Row | SMILES | IC50 (Trypanosoma cruzi [1]) | IC50 (L6) | also measured
22 | OC(c1ccc(Cl)cc1)(c1cccnc1)c1ccsc1 (racemic) | – | > 100000 nM | –
23 | CC(C)c1ccc(C(O)(c2ccc(C(F)(F)F)cc2)c2cccnc2)cc1 (racemic) | 2 nM | 56300 nM | –
24 | CC(C)Oc1ccc(C(O)(c2ccc(C(F)(F)F)cc2)c2cccnc2)cc1 (racemic) | 4 nM | – | solubility kinetic [2]: 1.6 µg/mL (≈ 4.13 µM); IC50 (CYP3A4/5): 1400 nM
25 | NC(=O)c1cccc(C(O)(c2cccnc2)c2ccc(Cl)cc2F)c1 (racemic) | 25 nM | > 100000 nM | solubility kinetic [2]: 50 µg/mL (≈ 140 µM); IC50 (CYP3A4/5): 3900 nM; concentration at 8 h [3]: 440 nM; concentration at 24 h [4]: 6 nM; concentration at 1 h [5]: 10500 nM
26 | CC(C)C(=O)Nc1ncc(C(O)(c2ccc(Cl)cc2)c2cccnc2)s1 (racemic) | 21 nM | – | –
27 | OC(c1ccc(Cl)cc1)(c1ccc(C(F)(F)F)cc1)c1cccnc1 (racemic) | 8 nM | – | –
28 | OC(c1ccc(Cl)cc1)(c1cccnc1)c1ccccc1Br (racemic) | 70 nM | – | –
29 | CC(C)Oc1ccc(C(O)(c2cccnc2)c2cnc(Cl)nc2)cc1 (racemic) | 304 nM | > 100000 nM | –
30 | OC(c1ccc(Br)cc1)(c1ccc(C(F)(F)F)cc1)c1cccnc1 (racemic) | 20 nM | – | –
31 | CC(C)Oc1ccc(C(O)(c2ccc(Cl)cc2)c2cccnc2)cc1 (racemic) | 2 nM | – | solubility kinetic [2]: 1.6 µg/mL (≈ 4.52 µM); IC50 (CYP3A4/5): 1900 nM; concentration at 1 h [6]: 9600 nM; concentration at 8 h [7]: 600 nM
32 | CC(C)Oc1ccccc1C(O)(c1ccc(Cl)cc1)c1cccnc1 (racemic) | – | 48300 nM | –
33 | NC(=O)c1cccc(C(O)(c2ccc(C(F)(F)F)cc2)c2cccnc2)c1 (racemic) | 70 nM | > 100000 nM | –
34 | OC(c1ccc(Cl)cc1)(c1cccnc1)c1cncnc1 (racemic) | – | > 100000 nM | solubility kinetic [2]: > 100 µg/mL; IC50 (CYP3A4/5): 5000 nM; concentration at 8 h [3]: < 2 nM; concentration at 1 h [5]: 300 nM
35 | COc1cccc(C(O)(c2ccc(Cl)cc2)c2cccnc2)c1 (racemic) | 60 nM | – | –
36 | OC(c1ccc(Cl)cc1)(c1cccnc1)c1ccc(F)cc1F (racemic) | 16 nM | – | –
37 | NC(c1ccc(Cl)cc1)(c1cccnc1)c1ccccc1Cl (racemic) | 90 nM | – | –
38 | N#Cc1ccc(C(O)(c2ccc(Cl)cc2)c2cccnc2)c(F)c1 (racemic) | – | > 100000 nM | –
39 | OC(c1ccc(Cl)cc1)(c1cccnc1)c1ccccc1F (racemic) | 35 nM | > 100000 nM | –
40 | CC(C)Oc1ncc(C(O)(c2ccc(Cl)cc2)c2cccnc2)cn1 (racemic) | 60 nM | > 100000 nM | –
41 | OC(c1ccc(Cl)cc1)(c1cncnc1)c1ccccc1F (racemic) | – | > 100000 nM | –
42 | N#CC(c1ccc(Cl)cc1)(c1cccnc1)c1ccccc1Cl (racemic) | 50 nM | – | –

Row | SMILES | IC50 (Trypanosoma cruzi [1]) | IC50 (L6) | also measured
43 | N#Cc1ccc(C(O)(c2ccc(Cl)cc2)c2cccnc2)cc1 (racemic) | 70 nM | > 100000 nM | –
44 | Cc1ccc(C(O)(c2ccc(OC(C)C)cc2)c2cccnc2)c(F)c1 (racemic) | 3 nM | – | –
45 | N#Cc1ccc(C(O)(c2ccc(C(F)(F)F)cc2)c2cccnc2)c(F)c1 (racemic) | 2 nM | – | solubility kinetic [2]: 6.3 µg/mL (≈ 16.9 µM); IC50 (CYP3A4/5): 4100 nM; concentration at 8 h [3]: 300 nM; concentration at 24 h [4]: 50 nM; concentration at 1 h [5]: 1400 nM
46 | OC(c1ccc(C(F)(F)F)cc1)(c1cccnc1)c1ccc(Cl)cc1F (racemic) | 2 nM | > 100000 nM | solubility kinetic [2]: < 1.6 µg/mL; IC50 (CYP3A4/5): 1400 nM; concentration at 8 h [3]: 230 nM; concentration at 24 h [4]: 3 nM; concentration at 1 h [5]: 1240 nM
47 | OC(c1ccc(Cl)cc1)(c1ccccn1)c1ccccc1Cl (racemic) | 27000 nM | > 100000 nM | –
48 | Clc1ccc(C(c2cncnc2)c2ccccc2Cl)cc1 (racemic) | – | > 100000 nM | –
49 | OC(c1ccc(Cl)cc1)(c1cccnc1)c1cncs1 (racemic) | – | > 100000 nM | –
50 | OC(c1ccc(Cl)cc1)(c1cccnc1)c1ccccc1C(F)(F)F (racemic) | 120 nM | – | –
51 | OC(c1ccc(Cl)cc1)(c1cnccn1)c1ccccc1Cl (racemic) | – | > 100000 nM | –
52 | Cc1ccc(C(O)(c2ccc(Cl)cc2)c2cncnc2)cc1 (racemic) | 24 nM | – | –
53 | OC(c1ccc(C(F)(F)F)cc1)(c1cccnc1)c1cc2ccccc2s1 (racemic) | 20 nM | – | –
54 | CC(C)Oc1ccc(C(O)(c2cccnc2)c2ccc(Cl)cc2F)cc1 (racemic) | 1 nM | – | solubility kinetic [2]: 1.6 µg/mL (≈ 4.3 µM); IC50 (CYP3A4/5): 1100 nM
55 | OC(c1ccc(Cl)cc1)(c1cccnc1)c1cccc(F)c1 (racemic) | 100 nM | 66000 nM | –
56 | N#Cc1cccc(C(O)(c2ccc(Cl)cc2)c2cccnc2)c1 (racemic) | – | > 100000 nM | –
57 | CC(C)Oc1cccc(C(O)(c2ccc(Cl)cc2)c2cccnc2)c1 (racemic) | 82 nM | 67600 nM | –
58 | CC(C)Oc1ccc(C(O)(c2ccc(Cl)cc2)c2cccnc2)c(F)c1 (racemic) | 26 nM | 58200 nM | –
59 | Nc1ncc(C(O)(c2ccc(Cl)cc2)c2cccnc2)s1 (racemic) | 260 nM | 56000 nM | –
60 | OC(c1ccc(Cl)cc1)(c1ccc(C(F)(F)F)cc1)c1cncnc1 (racemic) | 197 nM | 66800 nM | –
61 | OC(c1ccc(Cl)cc1)(c1cncnc1)c1cccc(F)c1 (racemic) | – | > 100000 nM | –
62 | OC(c1ccc(Cl)cc1)(c1cccnc1)c1cccc(C(F)(F)F)c1 (racemic) | 70 nM | – | –
63 | O=C(Cn1ccnc1[N+](=O)[O-])NCc1ccccc1 [BENZNIDAZOLE] | – | – | Activity (Trypanosoma cruzi [8]): >99%; Activity (Trypanosoma cruzi [9]): Active; Activity (Trypanosoma cruzi [10]): Active; Activity (Trypanosoma cruzi [11]): Active
